In general, inhibition refers to how much of the control response was suppressed. One may read the IC50 as the concentration that gives 50% inhibition. As a reminder, the half-life is how long it takes for the measured level to halve. A lower half-life goes with fast loss.

Here are results for 25 molecules from ChEMBL document CHEMBL3997826, “Discovery and characterization of novel indole and 7-azaindole derivatives as inhibitors of β-amyloid-42 aggregation for the treatment of Alzheimer's disease” (Bioorg Med Chem Lett, 2017).

Data set [1] addresses T1, Amyloid-beta precursor protein (Homo sapiens, UniProt P05067). As to the kind of experiment: Inhibition of HFIP-pretreated amyloid beta (1 to 42 residues) (unknown origin) aggregation at 1:10 protein to compound ratio after 24 hrs by ThT fluorescence assay relative to control. The following applies: concentration not given here. Put shortly: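 A crude Aβ1-42 peptide film at 33 µM was mixed with compound at 330 µM, a 1:10 molar ratio, and aggregation was read by thioflavin-T fluorescence. Values are percent of the DMSO-only Aβ1-42 aggregation control, as the mean ± SD of two independent experiments.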

Data set [2] addresses T1, Amyloid-beta precursor protein. Nature of the data set: Inhibition of HFIP-pretreated amyloid beta (1 to 42 residues) (unknown origin) aggregation after 24 hrs by ThT fluorescence assay.
Data set [3] is described as follows: Half life in human liver microsomes. It counts as ADME, microsome.
The subject of another data set is Liver. As to the kind of experiment: Drug metabolism in human liver microsomes assessed as oxidation of indole-3 position. It counts as ADME, microsome. (In general: Microsomes from liver hold many membrane-bound enzymes, among them those of drug oxidation.)
Data set [4] in a line: Metabolic stability in human liver microsomes assessed as parent compound remaining after 1 hr. The following applies: read-out: Stability. The data set is classed as ADME, microsome. An outline of the steps:
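Compounds were incubated with human or mouse liver microsomes for 1 h at 37 °C. The read-out was the percentage of parent compound remaining.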

A short description of data set [5]: Permeability from apical to basolateral side in human Caco2 cells. The conditions noted are these: Caco-2, read-out: permeability. It counts as ADME, cell-based. Put shortly: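 Apical-to-basolateral permeability was reported in cm/s. The efflux ratio was used to judge P-gp substrate status.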

T1 sequence (P05067 whole entry, the tested form may be a part): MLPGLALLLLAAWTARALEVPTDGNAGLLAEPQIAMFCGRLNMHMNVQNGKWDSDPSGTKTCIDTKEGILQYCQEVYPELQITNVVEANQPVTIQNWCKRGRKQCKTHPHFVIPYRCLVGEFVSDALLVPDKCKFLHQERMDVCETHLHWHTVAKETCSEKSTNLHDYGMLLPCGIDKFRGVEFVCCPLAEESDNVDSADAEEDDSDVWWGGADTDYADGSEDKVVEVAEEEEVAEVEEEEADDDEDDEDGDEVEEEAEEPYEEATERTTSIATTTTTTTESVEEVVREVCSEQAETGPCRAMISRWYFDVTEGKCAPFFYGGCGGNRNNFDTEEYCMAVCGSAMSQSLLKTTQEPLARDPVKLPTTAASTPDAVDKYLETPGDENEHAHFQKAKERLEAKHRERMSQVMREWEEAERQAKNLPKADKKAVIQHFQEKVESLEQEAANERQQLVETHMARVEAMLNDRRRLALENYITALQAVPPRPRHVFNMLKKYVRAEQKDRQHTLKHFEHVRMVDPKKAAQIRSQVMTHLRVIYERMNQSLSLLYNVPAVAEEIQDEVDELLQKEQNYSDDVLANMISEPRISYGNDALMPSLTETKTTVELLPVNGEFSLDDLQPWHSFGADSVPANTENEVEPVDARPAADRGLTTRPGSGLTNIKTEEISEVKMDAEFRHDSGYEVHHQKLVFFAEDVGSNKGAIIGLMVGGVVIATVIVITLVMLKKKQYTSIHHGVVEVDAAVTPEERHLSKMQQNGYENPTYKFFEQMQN

Consider `c1cc2ccc(Nc3ccc4cc[nH]c4n3)cc2[nH]1`, for which, in data set [1], the inhibition is 75%. Still for that read-out and setting: the figure for `c1cc2cc(Nc3ccc4cc[nH]c4c3)ccc2[nH]1` is 94%; for `Fc1ccc(Nc2ccc3cc[nH]c3n2)cc1` it is 52%; for `c1cc2cc(Nc3ccc4cc[nH]c4n3)cnc2[nH]1` it is 86%. For the molecule `CN1CCC(c2c[nH]c3cc(Nc4ccc5[nH]cc(C6CCN(C)CC6)c5c4)ccc23)CC1`, the inhibition in data set [1] is > 90%. Moreover, the half-maximal inhibitory concentration (IC50) in data set [2] amounted to 15.3 µM. With `CN1CCC(c2c[nH]c3cc(Nc4ccc5c(C6CCN(C)CC6)c[nH]c5c4)ccc23)CC1`, the inhibition in data set [1] was > 90%. In the case of `FC(F)(F)c1ccc(Nc2ccc3c(C4CCNCC4)c[nH]c3c2)cn1`, in data set [1], the inhibition lay within 81 to 93%. Also, the half-inhibitory concentration (IC50) in data set [2] is 24 µM. `c1cc2ncc(Nc3ccc4cc[nH]c4n3)cc2[nH]1`: in data set [1], the inhibition was determined as 98%. Moreover, the half-life in data set [3] was determined as 11 min. For the same molecule, the Drug metabolism result in the data set with Liver is listed as “Metabolite_Detected”. Moreover, the IC50 in data set [2] was 23.8 µM. As to `CN1CCC(c2c[nH]c3ccc(Nc4ccc5c(C6CCNCC6)c[nH]c5n4)cc23)CC1`, the inhibition in data set [1] is > 90%. Also, the remaining at 1 h in data set [4] stood at 95%. Besides, the Papp A→B in data set [5] stood at 0.02 ×10⁻⁶ cm/s. Take `c1cc2ccc(NC3CCNCC3)nc2[nH]1`: the inhibition in data set [1] turned out to be 48%. In the case of `c1cc2c(C3CCNCC3)c[nH]c2cc1Nc1ccc2c(C3CCNCC3)c[nH]c2n1`, in data set [1], the inhibition is > 90%. The IC50 in data set [2] was determined as 25.6 µM. On to `c1cc2ccc(Nc3ccc4cc[nH]c4c3)cc2[nH]1`, for which, in data set [1], the inhibition is 96%. Consider `N#Cc1c[nH]c2nc(Nc3ccc4c(C5CCNCC5)c[nH]c4c3)ccc12`, for which the inhibition in data set [1] was > 90%. Also, the IC50 in data set [2] came to 17.8 µM. As for `Fc1cc(F)cc(Nc2ccc3cc[nH]c3n2)c1`, in data set [1], the inhibition is 60%. In the case of `COc1ccc(Nc2ccc3c(C4CCN(C)CC4)c[nH]c3c2)cc1OC`, the inhibition in data set [1] was in the range of 81 to 93%. In addition, the IC50 in data set [2] is 25 µM. Regarding `c1ccc(Nc2ccc3cc[nH]c3n2)nc1`, the inhibition in data set [1] is 71%.

In the case of `c1cc2c(C3CCNCC3)c[nH]c2cc1Nc1ccc2[nH]cc(C3CCNCC3)c2c1`, in data set [1], the inhibition was > 90%. Moreover, in data set [2], the IC50 came to 26.6 µM.

With `c1cc2ccc(Nc3ccc4cc[nH]c4n3)nc2[nH]1`, the inhibition in data set [1] came out at 75%. Same read-out and setting: for `c1cc2cc(Nc3ccc4cc[nH]c4n3)ccc2[nH]1` the value was 97%. Turning to `Fc1ccc(Nc2ccc3c(C4CCNCC4)c[nH]c3n2)cc1F`, the inhibition in data set [1] was in the range of 81 to 93%. In addition, in data set [2], the concentration for half-maximal inhibition (IC50) came out at 30 µM.

Take `Cn1cc(C2CCNCC2)c2ccc(Nc3ccc(F)c(F)c3)cc21`: the inhibition in data set [1] fell in the range of 81 to 93%. The IC50 in data set [2] was found to be 42 µM. As to `Fc1cc(F)cc(Nc2cnc3cc[nH]c3c2)c1`, in data set [1], the inhibition came to 52%. Take `CN1CCC(c2c[nH]c3cc(Nc4ccc(F)c(F)c4)ccc23)CC1`: the inhibition in data set [1] was 81 to 93%. Further, the concentration for half-maximal inhibition (IC50) in data set [2] came out at 48 µM. In the case of `Fc1ccc(Nc2ccc3c(C4CCNCC4)c[nH]c3c2)cc1F`, the inhibition in data set [1] fell in the range of 81 to 93%. Moreover, the 50% inhibitory concentration (IC50) in data set [2] was 24 µM. For the molecule `c1cc2c(C3CCNCC3)c[nH]c2cc1Nc1ccc2c(C3CCNCC3)c[nH]c2c1`, in data set [1], the inhibition is > 90%. Further, the remaining at 1 h in data set [4] worked out at 89%. Besides, the Papp A→B in data set [5] amounted to 0.01 ×10⁻⁶ cm/s.
